B2AR ag: human beta-2 adrenergic receptor agonism by FAP; P07550; Am2.2-beta2AR cells, FAP receptor internalization, flow cytometry; response, % (concentration not given with the values); hit rate 0.43% among 340,000; AID 504454;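 active means response above a set limit, near 3 SD of response in nonfluorescent compounds, cut at about 42% in these data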
GRK2 inh: inhibitors of human GRK2 displacing RNA aptamer; inhibition of aptamer binding, % at 10 µM; bead flow cytometry, FAM-aptamer displacement from GRK2; P25098; hit rate 0.59% among 330,000;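 active means inhibition of aptamer binding above 40%, roughly 3 SD of noise, on plates passing a quality check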;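 further: median bead fluorescence of bound FAM aptamer so fluorescent compounds give negative values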
TAG inh: reduces triacylglycerol accumulation in H9c2 cells; hit rate 0.66% among 230,000; AID 651582; Nile Red lipid (TAG) fluorescence; cells loaded with 200 µM oleic acid; inhibition, % at 12.5 µM;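 active means pattern-corrected inhibition of lipid staining of at least 50% with the nuclear-stain viability signal not falling by more than 50%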;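 further: 0% = DMSO wells and 100% = triacsin C control wells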
Lipid droplet: hepatic lipid droplet formation modulation. hit rate 0.4% among 240,000. AML12 mouse hepatocytes, oleate lipid droplets, BODIPY imaging. inhibition, % at 6.5 µM;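 active means lipid droplet intensity inhibited by at least 50%, with more than 500 cells counted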
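Assay system: AML12 hepatocytes (mouse) / Also added: 100 µM oleic acid challenge / Times: overnight treatment with compound plus oleate / Detection: high-content imaging of BODIPY-stained droplets and DAPI nuclei / Evaluation: % inhibition of lipid droplet signal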
Arr AP2 block: human beta-arrestin and AP2 interaction inhibition; FITC-arrestin peptide / GST-AP2 beads, flow cytometry; AP2 beta2 appendage carries R879A mutation; inhibition, % at 10 µM; hit rate 0.31% among 340,000; AID 504490;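 active means inhibition above a set limit, near 3 SD of compounds lacking own fluorescence, cut at about 54% in these data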;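 further: plate controls were DMSO wells for no effect and 5 µM unlabelled arrestin peptide for full effect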
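System: GST-AP2 R879A glutathione beads. Medium: PBS with 0.05% Tween 20 and 0.1% BSA. Also added: FITC-arrestin peptide, 50 nM. Incubation: 12 min plus 1 h, RT. Measured by: high-throughput flow cytometry of beads, ex 488, em 535 nm. Evaluation: percent drop in bead-associated FITC signal.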
NTR1 ag: activates human neurotensin receptor 1; AID 493036; activation, % at 20 µM; P30989; NTR1-U2OS beta-arrestin-GFP spot imaging, agonist mode; hit rate 0.17% among 330,000;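 active means activation at or above 40% of the spot to cytoplasm intensity ratio, with at least 20 cells analyzed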;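 further: 0% = DMSO without peptide and 100% = 100 nM NTR1 peptide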
Target sequence (P30989 whole entry, looked up): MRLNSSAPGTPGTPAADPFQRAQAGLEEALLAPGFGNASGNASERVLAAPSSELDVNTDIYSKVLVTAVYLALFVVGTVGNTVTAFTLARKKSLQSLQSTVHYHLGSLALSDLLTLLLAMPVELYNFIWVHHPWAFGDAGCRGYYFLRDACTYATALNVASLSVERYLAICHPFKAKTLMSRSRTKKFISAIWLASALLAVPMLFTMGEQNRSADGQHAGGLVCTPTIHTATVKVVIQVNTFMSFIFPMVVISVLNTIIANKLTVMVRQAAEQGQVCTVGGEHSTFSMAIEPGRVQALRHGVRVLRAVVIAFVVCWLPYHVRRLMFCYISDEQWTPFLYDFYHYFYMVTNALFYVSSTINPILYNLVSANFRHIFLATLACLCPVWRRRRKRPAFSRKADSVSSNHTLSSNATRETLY
TAG conf: triacylglycerol accumulation inhibition, confirmation | shares compounds with TAG inh | H9c2 lipid accumulation, Nile Red fluorescence; cells loaded with 200 µM oleic acid | inhibition, % at 12.5 µM | hit rate 71% among 990 | AID 651629;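 active means mean inhibition across replicates of 40% or more; inactive means mean inhibition below 40%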;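 further: plate controls were DMSO only wells for no effect and Triacsin C treated wells for full effect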
An asterisk follows results filed as active; · = no result shown. Compounds with a hit are over-represented: about 2% of the library has one in this group of screens.

SMILES | B2AR ag | GRK2 inh | TAG inh | Lipid droplet | Arr AP2 block | NTR1 ag | TAG conf
NC(=O)c1cc(-c2ccccc2)nc(N2CCOCC2)n1 | 4 | 3 | 52* | 20 | 6 | 3 | 60*
CN1CCCC(n2nc(Cc3ccc(Cl)cc3)c3ccccc3c2=O)CC1 (configuration not stated) | 18 | 0 | 85* | · | 12 | 2 | 40*
CCN(CC)S(=O)(=O)c1ccc2c(c1)c(=O)c(C(=O)N1CCN(c3ccccn3)CC1)cn2C | -4 | 4 | · | -7 | -13 | 0 | ·
CCn1c(SCC(=O)Nc2nc(-c3ccc(C)cc3)cs2)nnc1-c1ccccc1O | 11 | 1 | 80* | 24 | 2 | 25 | 68*
C=CCC(COCc1ccccc1)NS(=O)(=O)c1ccccc1Br (configuration not stated) | 1 | 1 | · | -1 | -6 | -1 | ·
O=C1c2cccc3c2[C@H](CCC3)CN1[C@@H]1CN2CCC1CC2 | · | 1 | · | · | · | -1 | ·
C[C@@]12C(=O)Nc3ccc(Br)cc3C(=O)N1[C@H]1c3cc(Br)ccc3OC[C@@H]1[C@@H]2c1ccccc1 | -1 | 0 | 73* | · | -2 | -4 | 62*
COc1cc(/C=C/C(C)=NNc2ccccc2)ccc1O | 4 | · | 3 | · | 25 | · | ·
Cc1[nH]c2ccccc2c1C(c1ccccn1)N1CCC(C)CC1 (configuration not stated) | 4 | 0 | 51* | · | 13 | 6 | 55*
Cn1cc(CN2CCC(C(=O)NC(c3ccc(F)cc3)c3ccc4ccccc4n3)CC2)c2ccccc21 (configuration not stated) | · | · | 103* | · | · | · | 98*
CCOc1ccc(NC(=O)COC(=O)CC2CC3CCC2C3)cc1 (configuration not stated) | 3 | 0 | 10 | · | -2 | -1 | ·
CCOC(=O)N1CCC2(CC1)NC(=O)c1ccccc1N2 | · | · | -3 | · | · | · | ·
Cc1ccc(S(=O)(=O)N2C[C@H]3[C@H]4C(=O)N(c5ccccc5)C(=O)[C@H]4C[C@H](OC(=O)Nc4c(C)noc4C)[C@@]3(O)C2)cc1 | · | · | 1 | · | · | · | ·
CCOc1ccccc1NC(=O)c1cccc(NC(=O)c2ccco2)c1 | 0 | 1 | 79* | 30 | 2 | 3 | 82*
C=CC[C@@H](CC(=O)N[C@H](CO)Cc1ccccc1)C(=O)N[C@H](COC(=O)[C@@H](CC=C)Cc1ccc(F)cc1)C(C)(C)C | 7 | 0 | 95* | · | 4 | 14 | 38
O=[N+]([O-])c1cc(/C=N/Nc2nc(N3CCOCC3)nc(N3CCOCC3)n2)ccc1Cl | -1 | 0 | 9 | -13 | 10 | -1 | ·
O=c1cc(-c2ccccc2)cc(-c2ccccc2)n1O | 4 | 3 | 16 | · | 5 | 2 | ·
COc1ccc(-c2ccc3[nH]c4c(c3c2)CCN2C(=O)[C@@H]([C@H](C)O)[C@@H](N(C)C(=O)Nc3cc(Cl)cc(Cl)c3)C[C@@H]42)cc1 | · | · | 62* | · | · | · | 63*
O=C(Cc1ccc(NC(=O)C2CCCN(C(=O)c3ccccc3)C2)cc1)Nc1ccc(C(=O)N2CCOCC2)cc1 (configuration not stated) | -3 | · | -2 | · | 9 | · | ·
Cc1ccc(S(=O)(=O)NC2=C(N3CCN(c4ccccc4F)CC3)C(=O)c3ccccc3C2=O)cc1 | 4 | 0 | 68* | · | 0 | 3 | 78*
COc1cccc(Cn2c3ccc(NC(=O)CCc4ccc(F)cc4)cc3c(=O)n2C)c1 | · | · | 52* | · | · | · | 69*
CCCCCc1cc(=O)oc2c(C(CCN3CCCC3)c3cc(OC)c(OC)c(OC)c3)c(OC)cc(OC)c12 (configuration not stated) | 20 | 0 | 94* | 22 | 1 | 37 | 77*
CC(=O)Nc1ccc(Oc2nc(-c3ccccn3)nc3ccccc23)cc1 | -13 | 4 | 64* | 8 | 15 | 1 | 3
CC(=O)Nc1ccc(S(=O)(=O)N(C)CC(=O)N/N=C/c2ccncc2)cc1 | 0 | 2 | · | 7 | 26 | -1 | ·
O=C(COC(=O)/C=C/c1cccc(C(F)(F)F)c1)NCCN1C(=O)CSC1=O | -2 | 4 | 1 | · | 15 | 7 | ·
Cc1onc(-c2ccccc2)c1C(N)=O | 7 | 2 | · | 1 | 4 | -1 | ·
COC(=O)[C@@H](CC(C)C)N(Cc1ccccc1)S(=O)(=O)N(Cc1ccccc1)[C@@H](CC(C)C)C(=O)OC | 9 | 0 | 62* | · | 2 | -2 | -19
CCOC(=O)[C@H]1[C@H]2COc3ccc(C)cc3[C@@H]2N2C(=O)c3cc(Br)ccc3NC(=O)[C@@]12C | 1 | 0 | 67* | · | -5 | 2 | 77*
Cc1cc(C(=O)NCCc2ccc(Cl)cc2)c2ccccc2n1 | 6 | 0 | · | · | 18 | 3 | ·
